Results from PubChem BioAssay AID504382 (The Scripps Research Institute Molecular Screening Center, 2011).
In all, about 2,500 compounds went through this assay and about 460 (18%) were called active.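 The calls were made as follows: active = mean activation above a cutoff of low control average plus 3 SD from the earlier screen (cut at about 12% in these data); inactive = the rest.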 Not all results are given here.

Experiment: IANBD-channel fluorescence artefacts in buffer – biochemical, artefact control for cardiac RTF calcium sensitizer project, confirmation (AID 504382)
Details: IANBD fluorescence interference counterscreen, EC20 Ca2+, at 7.2 µM, stronger effect = higher value, scaled: EC20 calcium 0, EC100 calcium 100
How it was run: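 Medium: MOPS buffer, 190 mM, with KCl, MgCl2, EGTA, NTA, DTT, pH 7.20; Dosing: one dose of 7.2 µM, 0.7% DMSO; Probe or stimulus: calcium at EC20 level, 0.472 mM final; Incubation: 15 min, 25 °C; Evaluation: compound fluorescence interference relative to control well signal range; Signal: fluorescence, 480/540 nm.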

Row | SMILES | fluorescence artifact activation
1 | CCOC(=O)/C(=C\C=C1/Sc2ccccc2N1CC)C(C)=O | 0.04% (inactive)
2 | CCOC(=O)c1sc(N)c(C#N)c1COC(=O)CNC(=O)c1ccccc1 | -0.01% (inactive)
3 | O=C(O)CCC(=O)NNC(=O)c1ccc(-c2ccccc2)cc1 | 49% (active)
4 | O=c1c(/C=C(\O)c2ccc(F)cc2)nc2ccccc2n1-c1ccccc1 | 0.04% (inactive)
5 | Cc1ccc(S(=O)(=O)c2cc(C#N)c(=O)[nH]c2N)cc1 | 6.68% (inactive)
6 | CCCCc1ccc(NC(=O)N2CCNC(=O)C2CC(=O)Nc2ccsc2C(=O)OC)cc1 (stereo not given) | -0.11% (inactive)
7 | Cc1ccc2c(c1)CCCN2CC(=O)N(C)c1c(N)n(Cc2ccccc2)c(=O)[nH]c1=O | -0.05% (inactive)
8 | O=C(N/N=C/c1cc(Cl)cc(Cl)c1O)c1ccncc1 | 2.37% (inactive)
9 | COc1cc(NC(=O)CSc2ccccc2)c(C(=O)O)cc1OC | 3.35% (inactive)
10 | Cc1ccc(C)c(S(=O)(=O)N2CCCC2CNC(=O)C(=O)NC2CC2)c1 (stereo not given) | 0.11% (inactive)
11 | O=C1C(=Cc2ccco2)CCCC1=Cc1ccco1 | 6.25% (inactive)
12 | CC(=O)c1cc2c(cc1N/C(=N/S(=O)(=O)c1ccc(Br)cc1)c1ccccc1)OCO2 | 0.13% (inactive)
13 | Cc1ccc(CNC(=O)CC(C)S(=O)(=O)c2ccc3c(c2)NC(=O)CS3)o1 (stereo not given) | 45.8% (active)
14 | CCOC(=O)C(=O)Nc1nnc(COc2ccccc2)s1 | -0.01% (inactive)
15 | N#Cc1ccc(S(=O)(=O)NC2CCN(Cc3ccccc3)CC2)cc1 | 2.37% (inactive)
16 | CCN(CC)Cc1c(O)ccc2c1O/C(=C\C=C\c1ccccc1)C2=O | 0.87% (inactive)
17 | COc1ccc(N(C)S(=O)(=O)c2ccc(Cl)c(C(=O)NCCc3ccc(Cl)cc3)c2)cc1 | 35.3% (active)
18 | O=C(NC(=S)NCC1CCCO1)C(c1ccccc1)c1ccccc1 (stereo not given) | 0.17% (inactive)
19 | Cc1ccc(/C=C2\CCC3=C2OC(N)=C(C#N)C3c2ccc(C)cc2)cc1 (stereo not given) | 0.12% (inactive)
20 | Cc1ccc(C(C(=O)NC2CCCC2)N(C(=O)Cc2cccs2)c2cccc(C)c2C)o1 (stereo not given) | 0% (inactive)

Row | SMILES | fluorescence artifact activation
21 | COC(=O)C[n+]1cccc2ccccc21 | 81.3% (active)
22 | COc1cc(N2CCCC2)c(OC)cc1/C=C1/NC(=S)NC1=O | 16.7% (active)
23 | COc1ccc(CCNc2cc(C)[nH]c(=O)c2)cc1OC | 0.6% (inactive)
24 | c1ccc2c(c1)CN1CCCC1=N2 | -0.08% (inactive)
25 | CC1CC1c1ccc(/C=C(\C#N)C(=O)Nc2cccc(Cl)c2Cl)o1 (stereo not given) | 4% (inactive)
26 | CCN(CC)C(=O)C(=O)c1c(-c2ccccc2)[nH]c2ccccc12 | 6.52% (inactive)
27 | CCCCc1ccc(NC(=O)c2cnccn2)cc1 | 9.08% (inactive)
28 | C/C=C/c1ccc(OCCCNCC(C)O)c(OC)c1 (stereo not given) | 112% (active)
29 | O=C(Cn1c(C(F)(F)F)nc2ccccc21)NCCN1CCCC1 | 0.11% (inactive)
30 | O=C(c1cc(-c2cccs2)nn1-c1ccccc1)N1CCN(S(=O)(=O)c2ccccc2)CC1 | 2.28% (inactive)
31 | Cn1cc(/C=C2\SC(=S)N(N3CCOCC3)C2=O)c2ccccc21 | 0.4% (inactive)
32 | CN1CC[C@@H]2C(=O)N3CCc4ccc(Br)cc4[C@@H]3C[C@@H]21 | 0.24% (inactive)
33 | COc1cc(OC)cc(C(=O)N(Cc2ccco2)c2c(N)n(Cc3ccccc3)c(=O)[nH]c2=O)c1 | 0.01% (inactive)
34 | Oc1sc(C=Nc2ccccc2)c2ccccc12 | -0.05% (inactive)
35 | Cc1ccc(C(=O)NN2C(=O)/C(=C/c3cn(C)c4ccccc34)SC2=S)cc1 | 7.41% (inactive)
36 | Cc1ccc(-c2nc(C)sc2CC(=O)O)cc1 | 14.7% (active)
37 | C=C1CCN(C(CC(C)C)C(=O)OC)S(=O)(=O)c2ccccc21 (stereo not given) | 0.08% (inactive)
38 | CCOc1ccc(C(C(=O)NC2CCCCC2)N(C(=O)Cc2cccs2)c2ccc(-n3cnnn3)c(OC)c2)cc1 (stereo not given) | 0.09% (inactive)
39 | CCOc1cc(N(CC)CC)ccc1/C=C(/C#N)c1nc2ccccc2[nH]1 | 0.26% (inactive)
40 | O=C(CSC1=NS(=O)(=O)c2ccccc2N1)N1CCCCC1 | 1.61% (inactive)

Row | SMILES | fluorescence artifact activation
41 | Cn1cccc1/C=C1\SC(=S)N(NC(=O)c2ccccc2)C1=O | 18.2% (active)
42 | Cc1c(C)c2c(OCC(=O)N3CCC(O)CC3)cc3c(c2oc1=O)CCC(C)(C)O3 | -0.07% (inactive)
43 | COc1ccc(/C=[N+](\[O-])C2N(c3ccccc3)C(=S)SC2(C)C)cc1OC (stereo not given) | 0.2% (inactive)
44 | COc1ccc(CCNC(=O)c2ccccc2OCc2c(C)noc2C)cc1 | -0.02% (inactive)
45 | Cc1[nH]c(=S)c(C#N)c(C)c1CCC#N | 10.6% (inactive)
46 | CSc1nc2ccccc2n1CC(=O)Nc1c(C)cccc1C | 2.26% (inactive)
47 | CCn1c(=O)c(C(=O)CN2CCCc3ccccc32)c(N)n(Cc2ccccc2)c1=O | 15.2% (active)
48 | N#C/C(=C\c1ccc(Sc2ccc(Cl)cc2)o1)c1nc2ccccc2[nH]1 | -0.03% (inactive)
49 | CC(C)n1cnc2c(NCc3ccccc3)cc(N[C@H](C)CO)cc21 | -0.08% (inactive)
50 | CC(C)CC1C(C#N)=C(N)SC(N)=C1C#N | 0.12% (inactive)
51 | O=C(CNC(=O)C12CC3CC(CC(C3)C1)C2)OCC(=O)N1CCCCC1 | 0.38% (inactive)
52 | Fc1ccc(C2=CC(c3ccco3)n3ncnc3N2)cc1 (stereo not given) | 3.08% (inactive)
53 | O=C(N/N=C/c1cccc([N+](=O)[O-])c1)c1cnccn1 | -0.02% (inactive)
54 | CCCc1cc(=O)[nH]c(SCC)n1 | 0.11% (inactive)
55 | CN1CCC(N(CCc2ccccc2)C(=O)CCC(=O)O)CC1 | 46% (active)
56 | CN1CCC[C@@H]1CCNC(=O)c1cccc2c1C(=O)c1ccc(N3CCCC3)cc1S2(=O)=O | -0.09% (inactive)
57 | O=C(O)c1ccccc1C1=Nc2ccc(O)cc2Oc2cc(O)ccc21 | 0.18% (inactive)
58 | CCCn1c(N2CCN(CC(=O)c3c[nH]c4ccccc34)CC2)nc2c1c(=O)[nH]c(=O)n2C | 0.12% (inactive)
59 | O=C(c1ccc([N+](=O)[O-])cc1[N+](=O)[O-])n1cnc2ccccc21 | -0.09% (inactive)
60 | O=[N+]([O-])c1ccc(NN=Cc2cccc3ccccc23)nc1 | 7.52% (inactive)
